Assay results reported in ChEMBL document CHEMBL1759832, “Discovery of torezolid as a novel 5-hydroxymethyl-oxazolidinone antibacterial agent” (Eur J Med Chem, 2011).
In brackets after ≈: the same amount, converted by molar mass.

Columns and labels:
[1] = Aqueous solubility of compound in distilled water; assay type: physicochemical
Procedure, shortened: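 Water added stepwise with repeated vortexing until solution turned transparent; solubility = amount dissolved divided by total distilled water volume in the final clear solution; triplicate, averaged.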

[2] = Chemical stability of compound in distilled water assessed as compound remaining at 100 ug/ml after 8 hrs; assay type: physicochemical
[3] = Chemical stability of compound in distilled water assessed as compound remaining at pH 3 at 100 ug/ml after 8 hrs; assay type: physicochemical; conditions: buffer, pH 3, 8 h
[4] = Chemical stability of compound in distilled water assessed as compound remaining at pH 5 at 100 ug/ml after 8 hrs; assay type: physicochemical; conditions: buffer, pH 5, 8 h
[5] = Chemical stability of compound in distilled water assessed as compound remaining at pH 7 at 100 ug/ml after 8 hrs; assay type: physicochemical; conditions: buffer, pH 7, 8 h
[6] = system: Staphylococcus aureus; experiment: Antibacterial activity against methicillin-resistant Staphylococcus aureus by agar dilution method; assay type: functional
Procedure, shortened: (§1)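 MIC by CLSI agar dilution on Mueller-Hinton agar for S. aureus (MSSA, MRSA) and Enterococcus faecium (VRE).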

[7] = system: Staphylococcus aureus; experiment: Antibacterial activity against methicillin-susceptible Staphylococcus aureus by agar dilution method; assay type: functional; procedure, shortened: as §1
[8] = system: Enterococcus; experiment: Antibacterial activity against vancomycin-resistant Enterococcus by agar dilution method; assay type: functional; procedure, shortened: as §1
[9] = system: Staphylococcus aureus; experiment: Antibacterial activity against methicillin-susceptible Staphylococcus aureus Smith infected po dosed ICR mouse assessed as protection against mouse mortality administered 1 hr after infection measured up to 7 days; assay type: functional
Procedure, shortened: (§2)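 Male outbred ICR mice (4-week-old, 18-20 g) infected intraperitoneally with S. aureus Smith, 2.9 × 10⁷ CFU/mouse in 5% mucin. Compounds given orally or intravenously 1 h after infection, eight mice per group. Mortality followed for 7 days. ED50 taken as the dose protecting 50% of infected mice from death.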

[10] = system: Haemophilus influenzae; experiment: Antibacterial activity against Haemophilus influenzae by agar dilution method; assay type: functional
Procedure, shortened: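 CLSI agar dilution; Haemophilus test medium used for H. influenzae; read-out MIC.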

[11] = Half life in ICR mouse at 10 mg/kg, iv by LC/MS/MS analysis; assay type: ADME, organism-based; design: dose 10 mg/kg, route intravenous; conditions: in vivo
Procedure, shortened: (§3)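 Single 10 mg/kg dose given orally by feeding tube or iv via tail vein to male ICR mice (4-week-old, 18-20 g). Plasma acidified with 1 N HCl, stored at -70 °C, analysed by LC/MS/MS. Parameters from mean plasma concentrations. For prodrug dosing, values are based on the active parent detected.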

[12] = AUC in ICR mouse at 10 mg/kg, iv by LC/MS/MS analysis; assay type: ADME, organism-based; design: dose 10 mg/kg, route intravenous; conditions: plasma; procedure, shortened: as §3
[13] = Clearance in ICR mouse at 10 mg/kg, iv by LC/MS/MS analysis; assay type: ADME, organism-based; design: dose 10 mg/kg, route intravenous; conditions: in vivo; procedure, shortened: as §3
[14] = Volume of distribution at steady state in ICR mouse at 10 mg/kg, iv by LC/MS/MS analysis; assay type: ADME, organism-based; design: dose 10 mg/kg, route intravenous; conditions: in vivo, read-out: Vdss; procedure, shortened: as §3
[15] = Half life in ICR mouse at 10 mg/kg, po by LC/MS/MS analysis; assay type: ADME, organism-based; design: dose 10 mg/kg, route oral; conditions: in vivo; procedure, shortened: as §3
[16] = AUC in ICR mouse at 10 mg/kg, po by LC/MS/MS analysis; assay type: ADME, organism-based; design: dose 10 mg/kg, route oral; conditions: plasma; procedure, shortened: as §3
[17] = Tmax in ICR mouse at 10 mg/kg, po by LC/MS/MS analysis; assay type: ADME, organism-based; design: dose 10 mg/kg, route oral; conditions: in vivo; procedure, shortened: as §3
[18] = Cmax in ICR mouse at 10 mg/kg, po by LC/MS/MS analysis; assay type: ADME, organism-based; design: dose 10 mg/kg, route oral; conditions: in vivo; procedure, shortened: as §3
[19] = Oral bioavailability in ICR mouse at 10 mg/kg by LC/MS/MS analysis; assay type: ADME, organism-based; conditions: in vivo; procedure, shortened: as §3
[20] = system: Staphylococcus aureus; experiment: Antibacterial activity against methicillin-resistant Staphylococcus aureus Smith infected iv dosed ICR mouse assessed as protection against mouse mortality administered 1 hr after infection measured up to 7 days; assay type: functional; procedure, shortened: as §2
[21] = system: Staphylococcus aureus; experiment: Antibacterial activity against methicillin-resistant Staphylococcus aureus Smith infected po dosed ICR mouse assessed as protection against mouse mortality administered 1 hr after infection measured up to 7 days; assay type: functional; procedure, shortened: as §2
[22] = system: Staphylococcus aureus; experiment: Antibacterial activity against methicillin-sensitive Staphylococcus aureus Smith infected iv dosed ICR mouse assessed as protection against mouse mortality administered 1 hr after infection measured up to 7 days; assay type: functional; procedure, shortened: as §2
[23] = system: Staphylococcus aureus; experiment: Antibacterial activity against methicillin-sensitive Staphylococcus aureus Smith infected po dosed ICR mouse assessed as protection against mouse mortality administered 1 hr after infection measured up to 7 days; assay type: functional; procedure, shortened: as §2
[24] = system: Streptococcus pneumoniae; experiment: Antibacterial activity against penicillin-resistant Streptococcus pneumoniae by agar dilution method; assay type: functional

Stability [2]	Stability [3]	Stability [4]	Stability [5]	SMILES	MIC [6]	MIC [7]	MIC [8]	ED50 [9]	MIC [10]	further results
92.3%	98%	88.1%	7.5%	C[C@H](N)C(=O)OC[C@H]1CN(c2ccc(-c3ccc(-c4nnn(C)n4)nc3)c(F)c2)C(=O)O1.Cl	–	–	–	–	–	solubility [1]: > 50 mg/mL
–	–	–	–	Cn1nnc(-c2ccc(-c3ccc(N4C[C@H](CNC(=O)CO)OC4=O)cc3F)cn2)n1	1 µg/mL (≈ 2.34 µM)	1 µg/mL (≈ 2.34 µM)	0.25 µg/mL (≈ 0.585 µM)	> 30 mg/kg	–	–
99.9%	99.9%	97.7%	60.9%	CC(C)[C@H](N)C(=O)OC[C@H]1CN(c2ccc(-c3ccc(-c4nnn(C)n4)nc3)c(F)c2)C(=O)O1.Cl	–	–	–	–	–	–
–	–	–	–	COCC(=O)NC[C@H]1CN(c2ccc(-c3ccc(-c4nnn(C)n4)nc3)c(F)c2)C(=O)O1	1 µg/mL (≈ 2.27 µM)	1 µg/mL (≈ 2.27 µM)	0.5 µg/mL (≈ 1.13 µM)	20.5 mg/kg	16 µg/mL (≈ 36.2 µM)	–
–	–	–	–	Cn1nnc(-c2ccc(-c3ccc(N4C[C@H](COc5ccon5)OC4=O)cc3F)cn2)n1	0.5 µg/mL (≈ 1.14 µM)	0.5 µg/mL (≈ 1.14 µM)	0.25 µg/mL (≈ 0.572 µM)	> 30 mg/kg	–	–
–	–	–	–	Cc1nnc(-c2ccc(-c3ccc(N4C[C@H](Cn5ccnn5)OC4=O)cc3F)cn2)o1	0.25 µg/mL (≈ 0.593 µM)	0.25 µg/mL (≈ 0.593 µM)	0.125 µg/mL (≈ 0.297 µM)	> 30 mg/kg	2 µg/mL (≈ 4.75 µM)	–
85.7%	95.1%	93.3%	11.6%	Cl.Cn1nnc(-c2ccc(-c3ccc(N4C[C@H](COC(=O)CN)OC4=O)cc3F)cn2)n1	–	–	–	–	–	–
96.9%	99.6%	99.5%	94.9%	Cn1nnc(-c2ccc(-c3ccc(N4C[C@H](COC(=O)CCN)OC4=O)cc3F)cn2)n1.O=C(O)C(F)(F)F	–	–	–	–	–	solubility [1]: 2.6 mg/mL
–	–	–	–	Cn1nnc(-c2ccc(-c3ccc(N4C[C@H](Cn5nccn5)OC4=O)cc3F)cn2)n1	16 µg/mL (≈ 38 µM)	16 µg/mL (≈ 38 µM)	16 µg/mL (≈ 38 µM)	–	–	–
–	–	–	–	Cn1nnc(-c2ccc(-c3ccc(N4C[C@H](CNC(=O)c5cccs5)OC4=O)cc3F)cn2)n1	0.5 µg/mL (≈ 1.04 µM)	0.5 µg/mL (≈ 1.04 µM)	0.5 µg/mL (≈ 1.04 µM)	> 30 mg/kg	–	–
99.4%	99.9%	97.3%	51.2%	CC(C)[C@H](N)C(=O)OC[C@H]1CN(c2ccc(-c3ccc(-c4nnn(C)n4)nc3)c(F)c2)C(=O)O1.O=C(O)C(F)(F)F	–	–	–	–	–	solubility [1]: 4.7 mg/mL
79.5%	86.6%	92.7%	8.1%	Cn1nnc(-c2ccc(-c3ccc(N4C[C@H](COC(=O)CN)OC4=O)cc3F)cn2)n1.O=C(O)C(F)(F)F	–	–	–	–	–	solubility [1]: 28 mg/mL
–	–	–	–	Cc1nnc(-c2ccc(-c3ccc(N4C[C@H](CO)OC4=O)cc3F)cn2)o1	0.5 µg/mL (≈ 1.35 µM)	0.5 µg/mL (≈ 1.35 µM)	0.5 µg/mL (≈ 1.35 µM)	4.2 mg/kg	4 µg/mL (≈ 10.8 µM)	–
90.7%	97%	87.8%	6.3%	C[C@H](N)C(=O)OC[C@H]1CN(c2ccc(-c3ccc(-c4nnn(C)n4)nc3)c(F)c2)C(=O)O1.O=C(O)C(F)(F)F	–	–	–	–	–	solubility [1]: > 50 mg/mL
99.9%	99.9%	94.9%	50.5%	Cl.Cn1nnc(-c2ccc(-c3ccc(N4C[C@H](COC(=O)CCN)OC4=O)cc3F)cn2)n1	–	–	–	–	–	solubility [1]: 20.4 mg/mL
–	–	–	–	Cn1nnc(-c2ccc(-c3ccc(N4C[C@H](CF)OC4=O)cc3F)cn2)n1	1 µg/mL (≈ 2.69 µM)	1 µg/mL (≈ 2.69 µM)	1 µg/mL (≈ 2.69 µM)	–	64 µg/mL (≈ 172 µM)	–
76.4%	81.9%	65.2%	0.2%	Cn1nnc(-c2ccc(-c3ccc(N4C[C@H](COC(=O)[C@@H]5CCCN5)OC4=O)cc3F)cn2)n1.O=C(O)C(F)(F)F	–	–	–	–	–	solubility [1]: < 1.6 mg/mL
–	–	–	–	CN(C)CC1CN(c2ccc(-c3ccc(-c4nnn(C)n4)nc3)c(F)c2)C(=O)O1 (single isomer, unassigned)	8 µg/mL (≈ 20.1 µM)	4 µg/mL (≈ 10.1 µM)	–	–	–	–
–	–	–	–	Cc1nnc(-c2ccc(-c3ccc(N4C[C@H](COc5ccon5)OC4=O)cc3F)cn2)o1	1 µg/mL (≈ 2.29 µM)	1 µg/mL (≈ 2.29 µM)	0.5 µg/mL (≈ 1.14 µM)	6.5 mg/kg	> 16 µg/mL	–
–	–	–	–	Cn1nnc(-c2ccc(-c3ccc(N4C[C@H](Cn5cncn5)OC4=O)cc3F)cn2)n1	2 µg/mL (≈ 4.75 µM)	2 µg/mL (≈ 4.75 µM)	1 µg/mL (≈ 2.37 µM)	> 30 mg/kg	–	–
–	–	–	–	Cn1nnc(-c2ccc(-c3ccc(N4C[C@H](Cn5ccnn5)OC4=O)cc3F)cn2)n1	0.25 µg/mL (≈ 0.593 µM)	0.25 µg/mL (≈ 0.593 µM)	0.125 µg/mL (≈ 0.297 µM)	5.74 mg/kg	2 µg/mL (≈ 4.75 µM)	–
–	–	–	–	CNC[C@H]1CN(c2ccc(-c3ccc(-c4nnn(C)n4)nc3)c(F)c2)C(=O)O1	4 µg/mL (≈ 10.4 µM)	4 µg/mL (≈ 10.4 µM)	4 µg/mL (≈ 10.4 µM)	–	–	–
–	–	–	–	Cn1nnc(-c2ccc(-c3ccc(N4C[C@H](CO)OC4=O)cc3F)cn2)n1 [TEDIZOLID]	0.5 µg/mL (≈ 1.35 µM)	0.5 µg/mL (≈ 1.35 µM)	0.125 µg/mL (≈ 0.338 µM)	8.8 mg/kg	4 µg/mL (≈ 10.8 µM)	half-life [11]: 3.49 h; AUC [12]: 103000 ng·h/mL; clearance [13]: 1.61 mL/min/kg; Vd [14]: 0.512 L/kg; half-life [15]: 3.12 h; AUC [16]: 49800 ng·h/mL; Tmax [17]: 2 h; Cmax [18]: 4620 ng/mL; bioavailability [19]: 48.5%
–	–	–	–	COC[C@H]1CN(c2ccc(-c3ccc(-c4nnn(C)n4)nc3)c(F)c2)C(=O)O1	2 µg/mL (≈ 5.2 µM)	2 µg/mL (≈ 5.2 µM)	2 µg/mL (≈ 5.2 µM)	–	–	–
–	–	–	–	CC(=O)NC[C@H]1CN(c2ccc(N3CCOCC3)c(F)c2)C(=O)O1 [LINEZOLID]	–	–	1 µg/mL (≈ 2.96 µM)	9.4 mg/kg	8 µg/mL (≈ 23.7 µM)	ED50 [20]: 12.9 mg/kg; ED50 [21]: 15.6 mg/kg; ED50 [22]: 29.1 mg/kg; ED50 [23]: 21.4 mg/kg
–	–	–	–	Cn1nnc(-c2ccc(-c3ccc(N4C[C@H](CNC(=O)c5ccco5)OC4=O)cc3F)cn2)n1	1 µg/mL (≈ 2.16 µM)	1 µg/mL (≈ 2.16 µM)	0.5 µg/mL (≈ 1.08 µM)	> 30 mg/kg	16 µg/mL (≈ 34.5 µM)	–
–	–	–	–	CC(=O)NC[C@H]1CN(c2ccc(-c3ccc(-c4nnnn4C)nc3)c(F)c2)C(=O)O1	0.78 µg/mL (≈ 1.9 µM)	0.78 µg/mL (≈ 1.9 µM)	0.125 µg/mL (≈ 0.304 µM)	–	–	MIC [24]: 0.39 µg/mL (≈ 0.948 µM)
